Assays:
[1] = Oral bioavailability in Sprague-Dawley rat at 1.3 mg/kg, iv or 3.4 mg/kg, po; format: ADME, organism-based; settings: in vivo
Summary of the method: (§1)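 Single intravenous or oral doses given to Sprague-Dawley rats. Values are reported as means: Cmax (ng/mL), half-life (min), plasma clearance (mL/min/kg), steady-state volume of distribution (L/kg) and oral bioavailability F (%).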

[2] = Cmax in Beagle dog at 0.8 mg/kg, iv or 4.0 mg/kg, po; format: ADME, organism-based, Canis lupus familiaris; settings: in vivo
Summary of the method: (§2)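 Single-dose study, with separate intravenous and oral administrations at the listed mg/kg. Plasma concentrations were followed over time, and mean values were derived for Cmax, T1/2, clearance (mL/min/kg), Vdss (L/kg) and oral bioavailability (%).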

[3] = target: RNA-directed RNA polymerase (Hepacivirus hominis) (UniProt O39930); assay: Inhibitory activity against HCV 3a NS5B RNA at 10 uM
[4] = target: T1, RNA-directed RNA polymerase (Hepacivirus hominis, UniProt O39930); assay: Inhibitory activity against HCV 2a NS5B RNA polymerase; parameters: species or system Hepatitis C virus genotype 2
[5] = Cmax in Sprague-Dawley rat at 1.3 mg/kg, iv or 3.4 mg/kg, po; format: ADME, organism-based; settings: in vivo; summary of the method: as §1
[6] = target: T2, Nuclear receptor subfamily 1 group I member 2 (Homo sapiens, UniProt O75469); assay: Effect on PXR activity
T2 sequence (O75469 whole entry): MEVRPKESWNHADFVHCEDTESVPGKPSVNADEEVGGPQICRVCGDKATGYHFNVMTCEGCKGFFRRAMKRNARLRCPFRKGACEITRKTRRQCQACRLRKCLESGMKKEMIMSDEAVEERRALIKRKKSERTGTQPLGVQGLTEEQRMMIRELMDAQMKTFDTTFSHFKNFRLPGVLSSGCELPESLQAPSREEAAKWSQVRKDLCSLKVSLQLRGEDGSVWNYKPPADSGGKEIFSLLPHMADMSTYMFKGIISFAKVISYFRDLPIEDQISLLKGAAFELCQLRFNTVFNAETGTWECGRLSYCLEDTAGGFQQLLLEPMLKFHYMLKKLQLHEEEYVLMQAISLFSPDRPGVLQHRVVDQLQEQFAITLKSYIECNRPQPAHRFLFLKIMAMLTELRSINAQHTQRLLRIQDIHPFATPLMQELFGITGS

[7] = Volume of distribution in Sprague-Dawley rat at 1.3 mg/kg, iv or 3.4 mg/kg, po; format: ADME, organism-based; settings: in vivo, read-out: Vdss; summary of the method: as §1
[8] = Half life in cynomolgus monkey at 0.8 mg/kg, iv or 4.0 mg/kg, po; format: ADME, organism-based, Macaca fascicularis; settings: in vivo; summary of the method: as §2
[9] = Cmax in cynomolgus monkey at 0.8 mg/kg, iv or 4.0 mg/kg, po; format: ADME, organism-based, Macaca fascicularis; settings: in vivo; summary of the method: as §2
[10] = Volume of distribution in cynomolgus monkey at 0.8 mg/kg, iv or 4.0 mg/kg, po; format: ADME, organism-based, Macaca fascicularis; settings: in vivo, read-out: Vdss; summary of the method: as §2
[11] = Oral bioavailability in cynomolgus monkey at 0.8 mg/kg, iv or 4.0 mg/kg, po; format: ADME, organism-based, Macaca fascicularis; settings: in vivo; summary of the method: as §2
[12] = target: T1, RNA-directed RNA polymerase; assay: Inhibitory activity against HCV delta 21 NS5B RNA polymerase by SPA assay; parameters: species or system Hepatitis C virus subtype 1b
[13] = Clearance in cynomolgus monkey at 0.8 mg/kg, iv or 4.0 mg/kg, po; format: ADME, organism-based, Macaca fascicularis; settings: in vivo; summary of the method: as §2
[14] = target: RNA-directed RNA polymerase (Hepacivirus hominis) (UniProt O39930); assay: Inhibition of HCV RNA replication in Huh7 cells; format: functional, cell-based; settings: Huh-7
Summary of the method: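 Huh-7 subgenomic replicon cells were seeded at 3 × 10³/well in DMEM with 10% FCS, 1% NEAA and 1 mg/mL G418, and allowed 4 h to attach. Eleven 2.5-fold DMSO dilutions were added (final 10,000 to 1.0 nM) and cells incubated 40 h. Neo RNA was measured by TaqMan RT-PCR, normalised to cyclophilin against DMSO controls; n = 8 wells per dilution.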

[15] = tested on: Hepatitis C virus; assay: Protein binding in Huh7 cells using HCV 1b replicon by a replicon cell assay in presence of HSA and alpha-acid glycoprotein; format: functional, organism-based, Hepacivirus hominis; settings: genotype 1b, Huh-7
[16] = target: DNA polymerase beta (Homo sapiens, UniProt P06746); assay: Inhibitory activity against human DNA-polymerase-beta

Chain of RNA-directed RNA polymerase (Hepacivirus hominis) (O39930 1-591): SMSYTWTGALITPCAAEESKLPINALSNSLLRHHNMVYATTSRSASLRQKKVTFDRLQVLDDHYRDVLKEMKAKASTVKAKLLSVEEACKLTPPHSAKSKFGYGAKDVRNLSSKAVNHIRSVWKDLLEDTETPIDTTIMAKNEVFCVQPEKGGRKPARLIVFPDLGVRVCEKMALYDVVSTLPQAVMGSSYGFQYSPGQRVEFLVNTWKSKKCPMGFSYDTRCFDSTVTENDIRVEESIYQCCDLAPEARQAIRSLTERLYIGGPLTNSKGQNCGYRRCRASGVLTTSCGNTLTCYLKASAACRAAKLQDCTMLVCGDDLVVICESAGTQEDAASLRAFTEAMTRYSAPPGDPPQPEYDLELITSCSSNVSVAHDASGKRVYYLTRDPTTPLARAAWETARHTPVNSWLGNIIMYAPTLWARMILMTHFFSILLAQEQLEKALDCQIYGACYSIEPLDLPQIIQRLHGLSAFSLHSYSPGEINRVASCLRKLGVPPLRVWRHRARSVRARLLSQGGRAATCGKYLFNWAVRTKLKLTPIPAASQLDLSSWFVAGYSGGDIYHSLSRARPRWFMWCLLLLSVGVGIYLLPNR
T1 sequence (O39930 whole entry): as the sequence (O39930 1-591) above

Structure (SMILES): O=c1c(C2=Nc3ccccc3S(=O)(=O)N2)c(O)c2cc(F)ccc2n1CCC1CC1
- bioavailability [1]: 44%
- Cmax [2]: 4460 ng/mL
- inhibition [3]: 60%
- IC50 [4]: 13 nM
- Cmax [5]: 4140 ng/mL
- EC50 [6]: 5300 nM
- Vd [7]: 0.36 L/kg
- half-life [8]: 1.61 h
- Cmax [9]: 5440 ng/mL
- Vd [10]: 0.11 L/kg
- bioavailability [11]: > 53%
- IC50 [12]: 10 nM
- clearance [13]: 0.76 mL/min/kg
- EC90 [14]: 207 nM
- EC50 [15]: > 20000 nM
- IC50 [16]: > 50000 nM

From ChEMBL document CHEMBL1148625, “3-(1,1-dioxo-2H-(1,2,4)-benzothiadiazin-3-yl)-4-hydroxy-2(1H)-quinolinones, potent inhibitors of hepatitis C virus RNA-dependent RNA polymerase” (J Med Chem, 2006)
